Each block holds one compound with its values, some of them ahead of it.
Legend:
[1] = Visual cytotoxicity in uninfected HFF's used in plaque reduction assays; assay type: cell-based; conditions: human, uninfected human foreskin fibroblasts (HFF)
[2] = Cytotoxicity by neutral red assay in HFF; assay type: cell-based; conditions: human, human foreskin fibroblasts (HFF)
[3] = Kinetics of hydrolysis at pH 7.0; assay type: physicochemical; conditions: phosphate buffer
[4] = Stability of prodrug / conversion to cyclopropavir in mouse plasma; assay type: in vitro ADME; conditions: for First order rate constant of conversion to cyclopropavir (5) / half live of conversion to cyclopropavir (5): 50 μM
Outline: (§1)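 Blood was drawn by cardiac puncture from anaesthetised male Swiss-Webster mice into EDTA(K3) and iced; plasma was spun 10 min at 1100 × G, 4°C. Blood or plasma was spiked from a DMSO stock to a 50 μM final and held at 0°C (ice water) or 37°C. A no-incubation control was processed straight after spiking. Timed aliquots were frozen (blood first spun 2200 × G, 5 min, 4°C). Prodrug and parent were measured by HPLC, UV.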

[5] = Stability of prodrug / conversion to cyclopropavir in mouse whole blood; assay type: in vitro ADME; conditions: for First order rate constant of conversion to cyclopropavir (5) / half live of conversion to cyclopropavir (5): 50 μM
Outline: as §1

[6] = Pharmacokinetics after IV bolus dosing of prodrug; assay type: in vivo; conditions: mice, IV 24.6 mg/kg prodrug
[7] = pH 7.08, 37 °C; cited from earlier work
[8] = analyte prodrug (6), two compartments model

Compound: Nc1nc(O)c2ncn(COC(CO)CO)c2n1 [Ganciclovir, reference compound]
CC50 [1]: > 100 µM
CC50 [2]: > 100 µM

Compound: Nc1nc2c(ncn2/C=C2/CC2(CO)CO)c(=O)[nH]1 [Cyclopropavir (5)]
CC50 [1]: > 100 µM
CC50 [2]: > 380 µM

half-life at 2.25 mM [3]: 22.5 h
First order rate constant of conversion to cyclopropavir (5) ([4]; 0°C): 0.0010 min.^−1
half live of conversion to cyclopropavir (5) ([4]; 0°C): 727 min
First order rate constant of conversion to cyclopropavir (5) ([4]; 37°C): 0.0172 min.^−1
half live of conversion to cyclopropavir (5) ([4]; 37°C): 40.4 min
conversion of valcyclopropavir (6) to cyclopropavir (5), no incubation ([4]; processed immediately after spiking): 3.7%
half-life at 50 μM ([5]; male, Swiss-Webster, mouse, whole blood): 22 h
First order rate constant of conversion to cyclopropavir (5) ([5]; mouse whole blood, 0°C): 0.0005 min.^−1
half live of conversion to cyclopropavir (5) ([5]; mouse whole blood, 0°C): 1310 min
First order rate constant of conversion to cyclopropavir (5) ([5]; mouse whole blood, 37°C): 0.0087 min.^−1
half live of conversion to cyclopropavir (5) ([5]; mouse whole blood, 37°C): 80 min
conversion of valcyclopropavir (6) to cyclopropavir (5), no incubation ([5]; mouse whole blood, processed immediately after spiking): 9.0%
Rate constant of distribution phase, α [6, 8]: 0.25 min.^−1
Rate constant of elimination phase, β [6, 8]: 0.00263 min.^−1
Volume of main compartment, V [6, 8]: 0.0753 L/kg
AUC ([6]; male, Swiss-Webster, mouse, plasma, iv, 24.6 mg/kg, Area under the curve, AUC, analyte prodrug (6), single compartment first order elimination model): 1020 ng·h/mL
clearance ([6]; male, Swiss-Webster, mouse, plasma, iv, 24.6 mg/kg, Clearance (Cl), analyte prodrug (6), single compartment first order elimination model): 402 mL/min
half-life ([6]; male, Swiss-Webster, mouse, plasma, iv, 24.6 mg/kg, Half-life, T1/2, analyte prodrug (6), single compartment first order elimination model): 2.68 h
Compound: CC(C)[C@H](N)C(=O)OCC1(CO)C/C1=C/n1cnc2c(=O)[nH]c(N)nc21.Cl (mixture of isomers) [Valcyclopropavir (6), (Z)-9-{[2-Hydroxymethyl-2-(L-valyloxymethyl)cyclopropylidene]methyl}guanine Hydrochloride]
CC50 [1]: > 100 µM
CC50 [2]: > 300 µM

Compound: CC(C)[C@H](N)C(=O)OCC(CO)OCn1cnc2c(=O)nc(N)[nH]c21 (stereo partly shown) [valganciclovir (2)]
half-life of hydrolysis [7]: 11 h

— paper PMC2931272 (Antiviral chemistry & chemotherapy, 2009)
